From ChEMBL document CHEMBL3817843, “Understanding Oxadiazolothiazinone Biological Properties: Negative Inotropic Activity versus Cytochrome P450-Mediated Metabolism” (J Med Chem, 2016)
Calls of active or inactive are those of the source. No cut-off for these calls is given here.

Columns and labels:
Cytochrome P450 3A4 [1] = biological target: T1, Cytochrome P450 3A4 (Homo sapiens, UniProt P08684); experiment: Inhibition of CYP3A4 in human liver microsomes using midazolam as substrate after 4 mins by LC-MS analysis
T1 sequence (P08684 whole entry): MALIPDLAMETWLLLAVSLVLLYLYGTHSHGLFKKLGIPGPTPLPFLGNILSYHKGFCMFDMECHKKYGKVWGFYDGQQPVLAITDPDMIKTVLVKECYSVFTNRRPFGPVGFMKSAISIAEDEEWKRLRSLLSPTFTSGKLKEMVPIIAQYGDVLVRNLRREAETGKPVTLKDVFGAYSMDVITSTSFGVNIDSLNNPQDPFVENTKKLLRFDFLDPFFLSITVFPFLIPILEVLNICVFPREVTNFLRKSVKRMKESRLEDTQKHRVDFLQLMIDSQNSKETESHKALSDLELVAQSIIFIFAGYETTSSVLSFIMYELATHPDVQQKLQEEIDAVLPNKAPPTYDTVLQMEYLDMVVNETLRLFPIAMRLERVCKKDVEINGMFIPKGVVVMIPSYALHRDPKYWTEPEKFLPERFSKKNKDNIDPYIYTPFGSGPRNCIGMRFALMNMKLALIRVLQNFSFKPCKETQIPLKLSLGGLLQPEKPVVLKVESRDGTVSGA

[2] = Half life in human liver microsomes assessed as CYP-mediated compound degradation at 1 uM by LC-MS analysis
[3] = biological target: Voltage-gated L-type calcium channel (Rattus norvegicus, UniProt P22002+Q02485+P27732); experiment: Displacement of [3H]Verapamil from LTCC PAA site in Sprague-Dawley rat cardiomyocytes after 60 mins by liquid scintillation counting analysis; format: cell-based
Procedure, shortened: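 Frozen pooled cardiomyocytes (at least three animals) resuspended in 50 mmol/L Tris-HCl pH 7.4, 0.15−0.3 mg protein/tube, 25 °C for 60 min. [3H]verapamil 0.5 nM displaced by unlabeled compound (0.1 nM−0.1 mM). Nonspecific binding defined with 0.1 mM verapamil. GF/C filtration, two washes with 20 mmol/L Tris-HCl, liquid scintillation counting, duplicate measurements.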

Rattus norvegicus = species: Rattus norvegicus; experiment: Displacement of [3H]Isradipine from LTCC DHP site in Sprague-Dawley rat cardiomyocytes at 100 uM after 20 mins by liquid scintillation counting analysis; format: cell-based
Procedure, shortened: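 Rat cardiomyocytes pooled from at least three animals, stored frozen at −80 °C, 0.15−0.2 mg protein/tube. Incubated in 50 mmol/L Tris-HCl with 1.2 mmol/L MgCl2, pH 7.4, at 37 °C for 20 min with 0.1 nM (+)-[3H]isradipine and unlabeled compound (1 nM to 0.1 mM). Nonspecific binding defined with 0.1 mM isradipine. Filtered through PEI-presoaked GF/B filters; scintillation counting; duplicates.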

Left cardiac atrium [4] = experiment: Negative inotropic activity in potassium depolarized guinea pig left atrium assessed as reduction in developed tension at 10^-8 M after 30 mins; format: functional; settings: Cavia porcellus
Left cardiac atrium [5] = experiment: Potentiation of diltiazem-induced negative inotropic activity in potassium depolarized guinea pig left atrium assessed as reduction in developed tension at 10^-8 M preincubated for 30 mins followed by diltiazem addition; format: functional; settings: Cavia porcellus
Procedure, shortened: (§1)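 Guinea pig left atria driven at 1 Hz. Pretreated with compound at 0.01 μM, added 30 min before diltiazem, verapamil or nifedipine. Blocker concentration−response curves analysed by probit (Litchfield and Wilcoxon), n = 6−7. Data given as mean ±, Student's t test.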

Left cardiac atrium [6] = experiment: Potentiation of nifedipine-induced negative inotropic activity in potassium depolarized guinea pig left atrium assessed as reduction in developed tension at 10^-8 M preincubated for 30 mins followed by nifedipine addition; format: functional; settings: Cavia porcellus; procedure, shortened: as §1
Aorta [7] = experiment: Inhibition of diltiazem-induced vasorelaxant activity in potassium depolarized guinea pig aorta assessed as relaxation of calcium-induced contraction at 10^-6 M preincubated for 30 mins followed by diltiazem addition; format: functional, tissue-based; settings: Cavia porcellus
Procedure, shortened: (§2)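 K+-depolarized (80 mM) guinea pig aortic strips contracted with calcium. Compound at 1 μM added 30 min before diltiazem, verapamil or nifedipine. Response expressed as percent change from control. Data given as mean ±, Student's t test.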

Left cardiac atrium [8] = experiment: Negative inotropic activity in potassium depolarized guinea pig left atrium assessed as reduction in developed tension at 10^-8 M preincubated for 30 mins followed by 10^-6 M verapamil addition; format: functional, Cavia porcellus; set-up: scale not given: the % may be the effect or the level left
Left cardiac atrium [9] = experiment: Negative inotropic activity in potassium depolarized guinea pig left atrium assessed as reduction in developed tension at 10^-8 M preincubated for 30 mins followed by 5 uM diltiazem addition; format: functional, Cavia porcellus; set-up: scale not given: the % may be the effect or the level left
Left cardiac atrium [10] = experiment: Negative inotropic activity in potassium depolarized guinea pig left atrium assessed as EC50 for verapamil at 10^-8 M preincubated for 30 mins followed by verapamil addition; format: functional; settings: Cavia porcellus; procedure, shortened: as §1
Left cardiac atrium [11] = experiment: Negative inotropic activity in potassium depolarized guinea pig left atrium assessed as EC50 for diltiazem at 10^-8 M preincubated for 30 mins followed by diltiazem addition; format: functional; settings: Cavia porcellus; procedure, shortened: as §1
Aorta [12] = experiment: Vasorelaxant activity in potassium depolarized guinea pig aorta assessed as inhibition of calcium-induced contraction at 10^-6 M preincubated for 30 mins followed by 0.5 uM nifedipine addition; format: functional, Cavia porcellus; set-up: scale not given: the % may be the effect or the level left; procedure, shortened: as §2
Aorta [13] = experiment: Vasorelaxant activity in potassium depolarized guinea pig aorta assessed as inhibition of calcium-induced contraction at 10^-6 M preincubated for 30 mins followed by 10^-5 M verapamil addition; format: functional, Cavia porcellus; set-up: scale not given: the % may be the effect or the level left; procedure, shortened: as §2
Aorta [14] = experiment: Vasorelaxant activity in potassium depolarized guinea pig aorta assessed as inhibition of calcium-induced contraction at 10^-8 M preincubated for 30 mins followed by 50 uM diltiazem addition; format: functional, Cavia porcellus; set-up: scale not given: the % may be the effect or the level left
Cytochrome P450 2C19 = Cytochrome P450 2C19 (Homo sapiens, UniProt P33261); experiment: Inhibition of CYP2C19 in human liver microsomes using (S)-mephenytoin as substrate after 40 mins by LC-MS analysis
Chain of Cytochrome P450 2C19 (P33261 whole entry): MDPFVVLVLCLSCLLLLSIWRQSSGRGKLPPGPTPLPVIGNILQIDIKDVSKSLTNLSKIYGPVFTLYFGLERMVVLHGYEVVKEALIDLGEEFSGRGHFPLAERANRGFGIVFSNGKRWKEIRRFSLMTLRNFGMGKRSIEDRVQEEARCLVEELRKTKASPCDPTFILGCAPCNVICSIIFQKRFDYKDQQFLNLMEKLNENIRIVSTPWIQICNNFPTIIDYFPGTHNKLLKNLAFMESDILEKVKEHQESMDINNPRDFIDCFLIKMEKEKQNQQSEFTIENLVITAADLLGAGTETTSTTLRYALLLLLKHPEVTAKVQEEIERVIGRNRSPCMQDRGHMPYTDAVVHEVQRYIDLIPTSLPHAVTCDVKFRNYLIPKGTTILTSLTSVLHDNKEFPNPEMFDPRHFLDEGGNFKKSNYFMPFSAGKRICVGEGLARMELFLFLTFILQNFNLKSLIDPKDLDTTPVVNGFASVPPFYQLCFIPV

Cytochrome P450 2D6 = Cytochrome P450 2D6 (Homo sapiens, UniProt P10635); experiment: Inhibition of CYP2D6 in human liver microsomes using dextromethorphan as substrate after 10 mins by LC-MS analysis
Chain of Cytochrome P450 2D6 (P10635 whole entry): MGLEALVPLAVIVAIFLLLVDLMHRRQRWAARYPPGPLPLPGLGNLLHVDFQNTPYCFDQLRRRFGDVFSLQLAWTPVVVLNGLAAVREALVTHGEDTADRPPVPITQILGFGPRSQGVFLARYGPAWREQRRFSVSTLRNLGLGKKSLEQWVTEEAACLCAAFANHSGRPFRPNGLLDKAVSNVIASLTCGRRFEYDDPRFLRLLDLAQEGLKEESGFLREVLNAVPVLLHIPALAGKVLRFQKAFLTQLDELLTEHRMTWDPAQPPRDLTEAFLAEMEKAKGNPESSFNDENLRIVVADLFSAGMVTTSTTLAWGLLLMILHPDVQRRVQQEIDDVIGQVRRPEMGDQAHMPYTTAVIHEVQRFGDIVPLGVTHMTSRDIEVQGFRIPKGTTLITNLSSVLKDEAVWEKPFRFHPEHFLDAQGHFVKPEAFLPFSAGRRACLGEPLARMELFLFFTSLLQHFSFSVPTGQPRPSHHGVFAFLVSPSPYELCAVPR

Cytochrome P450 1A2 = biological target: T2, Cytochrome P450 1A2 (Homo sapiens, UniProt P05177); experiment: Inhibition of CYP1A2 in human liver microsomes using phenacetin as substrate after 30 mins by LC-MS analysis
T2 sequence (P05177 whole entry): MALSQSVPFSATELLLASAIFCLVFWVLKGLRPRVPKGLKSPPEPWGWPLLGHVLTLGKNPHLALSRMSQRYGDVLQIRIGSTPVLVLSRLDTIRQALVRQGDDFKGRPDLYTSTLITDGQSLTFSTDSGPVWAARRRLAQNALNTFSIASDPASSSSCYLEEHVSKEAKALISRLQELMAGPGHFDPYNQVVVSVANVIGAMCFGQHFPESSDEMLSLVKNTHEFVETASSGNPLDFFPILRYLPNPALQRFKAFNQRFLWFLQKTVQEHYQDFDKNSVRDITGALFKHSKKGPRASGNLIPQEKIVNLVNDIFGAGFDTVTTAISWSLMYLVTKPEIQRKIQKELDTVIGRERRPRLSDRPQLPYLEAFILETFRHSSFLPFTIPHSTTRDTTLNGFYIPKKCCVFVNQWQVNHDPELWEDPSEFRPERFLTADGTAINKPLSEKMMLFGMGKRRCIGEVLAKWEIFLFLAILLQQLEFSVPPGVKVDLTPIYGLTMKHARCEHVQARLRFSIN

Cytochrome P450 2C9 = Cytochrome P450 2C9 (Homo sapiens, UniProt P11712); experiment: Inhibition of CYP2C9 in human liver microsomes using tolbutamide as substrate after 20 mins by LC-MS analysis
Chain of Cytochrome P450 2C9 (P11712 whole entry): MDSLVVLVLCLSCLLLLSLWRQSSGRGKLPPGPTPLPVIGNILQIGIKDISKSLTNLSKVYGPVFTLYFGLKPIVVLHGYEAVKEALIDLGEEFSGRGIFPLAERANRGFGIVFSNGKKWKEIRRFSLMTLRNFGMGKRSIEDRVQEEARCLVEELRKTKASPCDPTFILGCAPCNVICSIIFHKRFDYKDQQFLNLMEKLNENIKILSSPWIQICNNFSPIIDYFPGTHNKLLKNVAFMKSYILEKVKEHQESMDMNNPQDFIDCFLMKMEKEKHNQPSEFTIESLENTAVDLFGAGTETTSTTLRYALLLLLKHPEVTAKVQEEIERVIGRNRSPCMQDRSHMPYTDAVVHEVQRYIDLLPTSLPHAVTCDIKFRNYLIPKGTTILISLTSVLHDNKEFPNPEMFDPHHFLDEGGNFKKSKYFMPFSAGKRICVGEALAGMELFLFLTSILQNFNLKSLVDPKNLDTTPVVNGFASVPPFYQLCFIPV

Cytochrome P450 3A4 [15] = biological target: T1, Cytochrome P450 3A4; experiment: Inhibition of CYP3A4 in human liver microsomes using testosterone as substrate after 5 mins by LC-MS analysis
Aorta [16] = experiment: Inhibition of diltiazem-induced vasorelaxant activity in potassium depolarized guinea pig aorta assessed as relaxation of calcium-induced contraction at 10^-8 M preincubated for 30 mins followed by diltiazem addition; format: functional, tissue-based; settings: Cavia porcellus
Aorta [17] = experiment: Inhibition of verapamil-induced vasorelaxant activity in potassium depolarized guinea pig aorta assessed as relaxation of calcium-induced contraction at 10^-8 M preincubated for 30 mins followed by verapamil addition; format: functional, tissue-based; settings: Cavia porcellus
Aorta [18] = experiment: Inhibition of nifedipine-induced vasorelaxant activity in potassium depolarized guinea pig aorta assessed as relaxation of calcium-induced contraction at 10^-8 M preincubated for 30 mins followed by nifedipine addition; format: functional, tissue-based; settings: Cavia porcellus
in vitro = settings: human, liver microsomes

## CCOC1(c2ccc(Br)cc2)SC=C(C)n2c1noc2=O (stereo not given)
Cytochrome P450 3A4 [1]
  IC50: > 20 µM
[2]
  half-life at 1 µM: 53 min
[3]
  IC50: 18.3 µM
[3]; rat, 1 h
  inhibition (INH): Dose-dependent effect
Rattus norvegicus
  inhibition: 40%
Left cardiac atrium [4]
  Activity: inactive
Left cardiac atrium [5]
  Activity: Active
Left cardiac atrium [6]
  Activity: Active
Aorta [7]
  inhibition: Active
Left cardiac atrium [8]
  Activity: 95%
Left cardiac atrium [9]
  Activity: 92%
Left cardiac atrium [10]
  EC50: 0.05 µM
Left cardiac atrium [11]
  EC50: 0.27 µM
Aorta [12]
  Activity: 11%
Aorta [13]
  Activity: 36%
Aorta [14]
  Activity: 64%
Cytochrome P450 2C19
  IC50: 1.8 µM
Cytochrome P450 2D6
  IC50: 4.1 µM
Cytochrome P450 1A2
  IC50: 2.9 µM
Cytochrome P450 2C9
  IC50: 18.4 µM
Cytochrome P450 3A4 [15]
  IC50: 19.2 µM
Aorta [16]
  inhibition: inactive
Aorta [17]
  inhibition: Active
Aorta [18]
  inhibition: Active
In vitro
  microsomal CLint at 1 µM: 53 µL/min/mg
